Data as given in ChEMBL document CHEMBL5143713, “Multitarget, Selective Compound Design Yields Potent Inhibitors of a Kinetoplastid Pteridine Reductase 1” (J Med Chem, 2022).

Assays:
[1] = molecular target: T1, Pteridine reductase, putative (Trypanosoma brucei, UniProt Q581W1); experiment: Inhibition of recombinant Trypanosoma brucei PTR1 expressed in Escherichia coli BL21 (DE3) cells using H2B as substrate in presence of cytochrome c and NADPH by envision multilabel reader
T1 sequence (Q581W1 whole entry): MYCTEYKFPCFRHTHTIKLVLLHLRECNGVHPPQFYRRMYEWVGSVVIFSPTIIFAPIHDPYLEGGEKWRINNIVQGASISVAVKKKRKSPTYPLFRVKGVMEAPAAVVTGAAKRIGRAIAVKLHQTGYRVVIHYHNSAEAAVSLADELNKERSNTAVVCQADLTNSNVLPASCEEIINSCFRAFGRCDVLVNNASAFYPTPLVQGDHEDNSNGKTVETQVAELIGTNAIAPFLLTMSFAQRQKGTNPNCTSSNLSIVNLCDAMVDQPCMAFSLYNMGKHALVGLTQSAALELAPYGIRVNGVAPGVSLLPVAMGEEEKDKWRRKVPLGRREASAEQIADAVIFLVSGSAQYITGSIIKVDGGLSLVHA

Pteridine reductase 1 = molecular target: T2, Pteridine reductase 1 (Leishmania major, UniProt Q01782); experiment: Inhibition of recombinant Leishmania major PTR1 expressed in Escherichia coli BL21 (DE3) cells using H2B as substrate in presence of cytochrome c and NADPH by envision multilabel reader
T2 sequence (Q01782 whole entry): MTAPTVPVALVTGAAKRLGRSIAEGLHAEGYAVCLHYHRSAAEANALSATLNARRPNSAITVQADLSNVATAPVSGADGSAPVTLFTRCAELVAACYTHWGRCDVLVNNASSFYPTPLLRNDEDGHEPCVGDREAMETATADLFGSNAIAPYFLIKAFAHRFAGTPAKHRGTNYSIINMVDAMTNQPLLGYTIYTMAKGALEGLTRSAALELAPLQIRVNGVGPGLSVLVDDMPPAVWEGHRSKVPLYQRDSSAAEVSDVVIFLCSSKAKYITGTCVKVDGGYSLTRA

[2] = molecular target: Bifunctional dihydrofolate reductase-thymidylate synthase (Trypanosoma brucei brucei, UniProt Q27783); experiment: Inhibition of recombinant Trypanosoma brucei DHFR-TS expressed in Escherichia coli BL21 (DE3) cells using dihydrofolate as substrate in presence of NADPH by spectrophotometric analysis
[3] = molecular target: Bifunctional dihydrofolate reductase-thymidylate synthase (Leishmania major, UniProt P07382); experiment: Inhibition of recombinant Leishmania major DHFR-TS expressed in Escherichia coli BL21 (DE3) cells using dihydrofolate as substrate in presence of NADPH by spectrophotometric analysis
Dihydrofolate reductase = molecular target: T3, Dihydrofolate reductase (Homo sapiens, UniProt P00374); experiment: Inhibition of recombinant human DHFR expressed in Escherichia coli BL21 (DE3) cells using dihydrofolate as substrate in presence of NADPH by spectrophotometric analysis; type: toxicity
T3 sequence (P00374 whole entry): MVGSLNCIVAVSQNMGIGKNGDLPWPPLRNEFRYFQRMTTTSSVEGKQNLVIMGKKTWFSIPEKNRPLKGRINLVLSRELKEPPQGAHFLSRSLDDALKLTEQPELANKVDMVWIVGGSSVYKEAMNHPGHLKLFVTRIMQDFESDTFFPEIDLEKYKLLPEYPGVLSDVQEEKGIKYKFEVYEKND

[4] = test system: human DHFR versus Trypanosoma brucei PTR1; experiment: Selectivity index, ratio of IC50 for human DHFR to IC50 for Trypanosoma brucei PTR1; type: toxicity; conditions: read-out: Ratio IC50
[5] = test system: human DHFR versus Leishmania major PTR1; experiment: Selectivity index, ratio of IC50 for human DHFR to IC50 for Leishmania major PTR1; type: toxicity; conditions: read-out: Ratio IC50
[6] = test system: human DHFR versus Trypanosoma brucei DHFR; experiment: Selectivity index, ratio of IC50 for human DHFR to IC50 for Trypanosoma brucei DHFR; type: toxicity; conditions: read-out: Ratio IC50
[7] = test system: human DHFR versus Leishmania major DHFR; experiment: Selectivity index, ratio of IC50 for human DHFR to IC50 for Leishmania major DHFR; type: toxicity; conditions: read-out: Ratio IC50
786-0 = experiment: Mitochondrial toxicity in human 786-0 cells at 10 uM incubated with compound for 6 hrs followed by incubation with MitoTracker Red chloromethyl-X-rosamine dye for 45 mins by imaging analysis relative to control; type: cell-based; conditions: 786-0, 6 h
In short: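 Tested at 10 μM. 786-O cells kept in RPMI-1640 with 2 mM glutamine, 10% FCS, streptomycin 100 μg/mL and penicillin G 100 U/mL. Mitochondrial toxicity read as MitoTracker Red (chloromethyl-X-rosamine) uptake by high-content imaging.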

A549 = experiment: Cytotoxicity against human A549 cells at 10 uM measured after 48 hrs by Celltiter-Glo assay relative to control; type: toxicity, cell-based; conditions: a549, 48 h
In short: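 Tested at 10 μM. A549 cells grown in DMEM with 10% FCS, streptomycin 100 μg/mL and penicillin G 100 U/mL. Viability read as cellular ATP by CellTiter-Glo luminescence.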

Bifunctional dihydrofolate reductase-thymidylate synthase (Leishmania major, UniProt P07382), sequence (P07382 whole entry): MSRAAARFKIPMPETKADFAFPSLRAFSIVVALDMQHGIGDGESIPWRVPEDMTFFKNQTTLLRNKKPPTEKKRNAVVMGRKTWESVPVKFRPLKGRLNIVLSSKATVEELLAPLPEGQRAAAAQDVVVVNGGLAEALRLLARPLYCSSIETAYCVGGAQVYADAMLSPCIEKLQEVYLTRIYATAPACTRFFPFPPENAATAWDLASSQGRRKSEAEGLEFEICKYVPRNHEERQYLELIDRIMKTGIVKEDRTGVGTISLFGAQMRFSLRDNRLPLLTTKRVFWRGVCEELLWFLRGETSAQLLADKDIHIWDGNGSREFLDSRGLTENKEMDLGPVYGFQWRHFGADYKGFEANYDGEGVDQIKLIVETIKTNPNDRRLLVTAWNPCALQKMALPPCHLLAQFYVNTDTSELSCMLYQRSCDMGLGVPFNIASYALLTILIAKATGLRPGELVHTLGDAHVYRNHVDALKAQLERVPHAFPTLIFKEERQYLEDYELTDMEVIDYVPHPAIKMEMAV
Bifunctional dihydrofolate reductase-thymidylate synthase (Trypanosoma brucei brucei, UniProt Q27783), sequence (Q27783 whole entry): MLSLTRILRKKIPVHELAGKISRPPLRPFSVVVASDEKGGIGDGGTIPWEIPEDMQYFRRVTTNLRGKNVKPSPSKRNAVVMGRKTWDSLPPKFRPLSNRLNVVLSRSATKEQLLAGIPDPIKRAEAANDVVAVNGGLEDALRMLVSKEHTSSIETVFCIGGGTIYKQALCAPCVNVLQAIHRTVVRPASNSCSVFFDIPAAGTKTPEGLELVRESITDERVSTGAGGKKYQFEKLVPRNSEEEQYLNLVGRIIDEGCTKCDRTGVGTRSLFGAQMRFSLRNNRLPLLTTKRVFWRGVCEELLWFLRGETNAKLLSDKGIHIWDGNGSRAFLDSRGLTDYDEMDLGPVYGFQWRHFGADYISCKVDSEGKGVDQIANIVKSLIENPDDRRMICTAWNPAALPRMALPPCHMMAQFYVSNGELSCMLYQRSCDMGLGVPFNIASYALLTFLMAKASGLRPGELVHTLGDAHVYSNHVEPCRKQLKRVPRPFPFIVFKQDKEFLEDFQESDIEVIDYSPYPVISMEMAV

| SMILES | IC50 [1] | IC50 (Pteridine reductase 1) | IC50 [2] | IC50 [3] | IC50 (Dihydrofolate reductase) | selectivity ratio [4] | selectivity ratio [5] | selectivity ratio [6] | selectivity ratio [7] | Activity (786-0) | Activity (A549) |
| --- | --- | --- | --- | --- | --- | --- | --- | --- | --- | --- | --- |
| C#CCN(Cc1cnc2nc(N)nc(N)c2n1)c1ccc(C(=O)N2CCC(C(=O)OC)CC2)cc1 | 40 nM | 320 nM | 1180 nM | 710 nM | 78000 nM | 1950 | 244 | 66 | 110 | – | – |
| CCN(Cc1cnc2nc(N)nc(N)c2n1)c1ccc(C(=O)N2CCC(C(=O)OC)CC2)cc1 | 90 nM | 13300 nM | 620 nM | 460 nM | 4300 nM | 48 | – | 7 | 9 | 0% | 100% |
| CCCOC(=O)C1CCN(C(=O)c2ccc(N(C)Cc3cnc4nc(N)nc(N)c4n3)cc2)CC1 | 30 nM | 410 nM | 3000 nM | 150 nM | 9000 nM | 300 | 22 | 3 | 59 | 0% | 0% |
| COc1ccc(CNC(=O)c2ccc(CNCc3cnc4nc(N)nc(N)c4n3)cc2)cc1OC | 220 nM | 1570 nM | – | – | – | 455 | 64 | 2 | 1 | 0% | – |
| Nc1nc(N)c2nc(CNc3ccc(C(=O)N4CCC(C(=O)O)CC4)cc3)cnc2n1 | 1720 nM | – | 1380 nM | 600 nM | – | – | – | – | – | 0% | 0% |
| CN(Cc1cnc2nc(N)nc(N)c2n1)c1ccc(C(=O)N2CCCCC2)cc1 | 10 nM | 140 nM | 1450 nM | 2050 nM | – | 2980 | 213 | 21 | 15 | 15% | – |
| CCOC(=O)C1CCN(C(=O)c2ccc(N(CC)Cc3cnc4nc(N)nc(N)c4n3)cc2)CC1 | 1 nM | 100 nM | 230 nM | 180 nM | 13000 nM | – | – | – | – | – | – |
| COC(=O)C1CCN(C(=O)c2cccc(NCc3cnc4nc(N)nc(N)c4n3)c2)CC1 | 150 nM | 1690 nM | – | – | 59000 nM | 393 | 35 | 3 | 2 | – | – |
| CCOC(=O)C1CCN(C(=O)c2ccc(N(C)Cc3cnc4nc(N)nc(N)c4n3)cc2)CC1 | 40 nM | 450 nM | 9000 nM | 130 nM | 12000 nM | 300 | 27 | 1 | 90 | 0% | – |
| Nc1nc(N)c2nc(CNc3ccc(C(=O)NCCc4ccccc4)cc3)cnc2n1 | < 0.1 nM | 30 nM | 980 nM | 720 nM | 40300 nM | > 403000 | 1340 | 41 | 56 | 13% | 100% |
| Nc1nc(N)c2nc(C(=O)NCc3ccccc3)cnc2n1 | 10 nM | 5500 nM | – | – | – | 10000 | 18 | 1 | 1 | 0% | 100% |
| COC(=O)C1CCN(C(=O)c2ccc(NCc3cnc4nc(N)nc(N)c4n3)cc2)CC1 | 110 nM | – | 20500 nM | 620 nM | 51000 nM | – | – | – | – | 0% | 100% |
